Diaph act CS: activates diaphorase or chemically reduces, flagging diaphorase assay artifacts; Diaphorase/resazurin coupled assay, resorufin fluorescence, 16 min; stronger effect = higher value; 1 = vehicle wells, 0 = NADH-free wells; activation factor at 20 µM; actives 0.005% (n = 190,000); AID 1229;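 active means diaphorase activity raised at least twofold by the compound at 20 µM; inactive means activation factor below 2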
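System – purified diaphorase enzyme from Clostridium kluyveri · Input – enzyme 0.07 U/mL final · Also added – final NADH 0.114 mM, resazurin 0.1 mM · Measured by – fluorescence of resorufin, 544 nm excitation, 590 nm emission · Timing – 16 min enzyme reaction, ambient temperature · Measure – resorufin increase flagging diaphorase activators or reducers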
G6PDH counter: counter-screen for G6PDH assay hits: L. mesenteroides G6PDH inhibition; actives 0.12% (n = 200,000); Purified L. mesenteroides G6PDH, diaphorase/resazurin coupled fluorescence, 45 min; inhibition, % at 5 µM; AID 1020; in the data active means inhibition above about 50%
PMI activator: phosphomannose isomerase (human) activation; P34949; purified human PMI, coupled resazurin fluorescence, 20 min; stronger effect = higher value; 1 = vehicle control, 0 substrate-free wells; activation factor at 20 µM; actives 0.005% (n = 190,000);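 active means activation factor of 2 or more at 20 µM, relative to plate controls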
Target sequence (P34949 whole entry, looked up): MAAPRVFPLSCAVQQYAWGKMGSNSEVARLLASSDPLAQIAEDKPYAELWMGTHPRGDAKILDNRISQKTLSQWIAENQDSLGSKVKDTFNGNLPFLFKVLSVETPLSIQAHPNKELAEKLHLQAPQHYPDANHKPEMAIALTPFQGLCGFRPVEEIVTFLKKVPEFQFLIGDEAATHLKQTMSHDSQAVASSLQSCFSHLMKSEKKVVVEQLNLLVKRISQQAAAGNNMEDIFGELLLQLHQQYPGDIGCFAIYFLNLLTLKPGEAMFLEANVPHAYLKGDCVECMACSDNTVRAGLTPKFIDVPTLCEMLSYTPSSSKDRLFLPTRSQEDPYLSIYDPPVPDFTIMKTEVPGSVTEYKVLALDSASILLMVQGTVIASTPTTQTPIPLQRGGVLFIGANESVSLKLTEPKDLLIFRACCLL
Diaphorase inh: diaphorase inhibition or chemical oxidation counter-screen. diaphorase resazurin-to-resorufin fluorescence, NADH, 16 min; bacterial (C. kluyveri) enzyme, not human. inhibition, % at 20 µM. actives 0.69% (n = 190,000). AID 1217;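 active means primary screen inhibition at 20 µM above a set limit, cut at about 50% in these data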;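 further: plate controls were DMSO with full reaction for no effect and wells lacking NADH for full effect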
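Assay system – diaphorase enzyme from Clostridium kluyveri · Amount – diaphorase 0.14 U/mL (working solution) · Times – reaction incubation of 16 min at room temperature · Controls – No-NADH positive control and DMSO neutral control · Signal – resorufin fluorescence 544/590 nm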
PMI act satM6P: increases human PMI activity with near-saturating mannose 6-phosphate; P34949; coupled PMI enzyme assay, resazurin fluorescence, 20 min; stronger effect = higher value; 1 = untreated enzyme, 0 = substrate-free blank; activation factor at 20 µM; actives 0.34% (n = 190,000); AID 1216;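 active means activation factor of 2 or more at 20 µM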
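Test system: human phosphomannose isomerase with PGI, G6PDH, diaphorase coupling enzymes / Doses: 20 µM compound, 1% DMSO / Times: enzyme reaction with compound 20 min at room temperature / Measured by: Diaphorase-driven resazurin-to-resorufin fluorescence, excitation 544, emission 590 nm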
ROMK primary: modulators of human ROMK potassium channel; P48048; Tet-inducible ROMK, thallium flux fluorescence; actives lie on both sides; actives 2% (n = 130,000); B-score at 10 µM;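 active means signal ratio slope over the read window, or its plate-corrected B-score, at least 3 SD from the plate mean, either direction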;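 further: B-score of the F/F0 ratio slope over 7 to 12 s after thallium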
ROMK retest: retested hit modulating human ROMK potassium channel; shares compounds with ROMK primary; ROMK thallium flux, fluorescence ratio; stronger effect = lower value; normalized thallium flux (F/F0 slope) at 10 µM; actives 54% (n = 3,000); AID 1917;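 active means Flux at 10 µM at least 3 SD below or above vehicle control mean in one or both replicates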
The depositor's hits bear a star. The list is not random: actives were taken first. Their share in the collection is about 2.2%.

Screening O=[N+]([O-])c1ccc(N2CCCCCC2)c2ncccc12 returned Diaph act CS 0.5, G6PDH counter 17, PMI activator 0.6, Diaphorase inh 48, PMI act satM6P 0.4 and ROMK primary -0.79.
For COC(=O)C1=Nc2ccccc2/C1=C\c1c(O)n(-c2cc(OC)ccc2OC)c(=O)[nH]c1=O the results were Diaph act CS 0.9, G6PDH counter 2, PMI activator 1, Diaphorase inh 12, PMI act satM6P 1 and ROMK primary 0.24.
`O=C1NC(=O)N(c2ccc3c(c2)OCO3)C(=O)/C1=C\c1ccc(N2CCCCC2)o1` gave Diaph act CS 0.9, G6PDH counter -2, PMI activator 0.9, Diaphorase inh 10, PMI act satM6P 1 and ROMK retest 0.052*.
Screening CN1C(=O)C(=Cc2ccc(N3CCCCCC3)o2)C(=O)N(C)C1=S returned Diaph act CS 0.8, G6PDH counter -3, PMI activator 0.9, Diaphorase inh 22 and PMI act satM6P 0.9.
`Cc1ccccc1N1C(=O)NC(=O)/C(=C\c2cc(Br)c(N3CCOCC3)o2)C1=O` gave Diaph act CS 0.9, G6PDH counter 10, PMI activator 1.1, Diaphorase inh 14, PMI act satM6P 1.1 and ROMK retest 0.025*.
Cc1ccccc1-n1c(O)c(/C=C2/C(c3ccccc3)=Nc3ccccc32)c(=O)[nH]c1=O was read as Diaph act CS 0.9, G6PDH counter -6, PMI activator 1, Diaphorase inh 11, PMI act satM6P 1, ROMK primary -6* and ROMK retest 0.061*.
`CCOP(=S)(OCC)N1CCOCCOCCN(P(=S)(OCC)OCC)CCOCCOCC1` gave Diaph act CS 0.8, G6PDH counter 2, PMI activator 0.9, Diaphorase inh 18, PMI act satM6P 0.9, ROMK primary -2* and ROMK retest 0.076.
For Cc1oc(-c2ccccc2Cl)nc1CN1C(=O)CN=C(c2ccccc2)c2ccccc21 the results were Diaph act CS 0.8, G6PDH counter 12, PMI activator 0.9, Diaphorase inh 20, PMI act satM6P 0.9, ROMK primary -2.8* and ROMK retest 0.058*.
CCC(CO)Nc1ccc([N+](=O)[O-])c2cccnc12 (stereo not drawn) was read as Diaph act CS 0.9, G6PDH counter 9, PMI activator 0.9, Diaphorase inh 14 and PMI act satM6P 0.6.
Cc1cccc(-n2c(O)c(/C=C3/C(c4ccccc4)=Nc4ccccc43)c(=O)[nH]c2=O)c1 was read as ROMK retest 0.044*.
For C[C@H]1CCCC(=O)CCCCCc2cc(O)cc(O)c2C(=O)O1 the results were Diaph act CS 0.8, G6PDH counter 14, PMI activator 0.9, Diaphorase inh 20, PMI act satM6P 0.9 and ROMK retest 0.063*.
Screening CCN(CC)CC(O)c1ccc(C2CCCC2)cc1 (stereo not drawn) returned Diaph act CS 1, G6PDH counter 13, PMI activator 1.1, Diaphorase inh 4, PMI act satM6P 1.1 and ROMK primary -0.45.
N#CCCn1cc(C(=O)O)c(-c2cccc([N+](=O)[O-])c2)n1 was read as Diaph act CS 1, G6PDH counter 15, PMI activator 1.1, Diaphorase inh 1, PMI act satM6P 1 and ROMK primary -0.34.
For O=c1cccc2n1CC1CC2CN(c2ncnc3c2cnn3-c2ccccc2)C1 (stereo not drawn) the results were Diaph act CS 0.9, G6PDH counter 18, PMI activator 1, Diaphorase inh 14, PMI act satM6P 1 and ROMK primary 1.8.
For COP(=O)(OC)C(NS(=O)(=O)c1ccccc1)C(Cl)(Cl)Cl (stereo not drawn) the results were Diaph act CS 0.9, G6PDH counter 3, PMI activator 1.1, Diaphorase inh 10, PMI act satM6P 1.1 and ROMK primary 0.85.

Bioassay records: PubChem BioAssay, several laboratories
